# TRPC6 activator: mouse TRPC6 channel activation. HEK293-TRPC6 membrane potential dye fluorescence; hits give high values. Q61143. B-score at 10 µM. AID 2550. hit rate 0.13% among 310,000;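 active = B-score of the integrated fluorescence ratio above library mean plus 3 SD, and starting fluorescence ratio within library mean plus 5 SD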;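 note: higher score means more depolarization so channel activation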
# Target sequence (Q61143 whole entry, looked up): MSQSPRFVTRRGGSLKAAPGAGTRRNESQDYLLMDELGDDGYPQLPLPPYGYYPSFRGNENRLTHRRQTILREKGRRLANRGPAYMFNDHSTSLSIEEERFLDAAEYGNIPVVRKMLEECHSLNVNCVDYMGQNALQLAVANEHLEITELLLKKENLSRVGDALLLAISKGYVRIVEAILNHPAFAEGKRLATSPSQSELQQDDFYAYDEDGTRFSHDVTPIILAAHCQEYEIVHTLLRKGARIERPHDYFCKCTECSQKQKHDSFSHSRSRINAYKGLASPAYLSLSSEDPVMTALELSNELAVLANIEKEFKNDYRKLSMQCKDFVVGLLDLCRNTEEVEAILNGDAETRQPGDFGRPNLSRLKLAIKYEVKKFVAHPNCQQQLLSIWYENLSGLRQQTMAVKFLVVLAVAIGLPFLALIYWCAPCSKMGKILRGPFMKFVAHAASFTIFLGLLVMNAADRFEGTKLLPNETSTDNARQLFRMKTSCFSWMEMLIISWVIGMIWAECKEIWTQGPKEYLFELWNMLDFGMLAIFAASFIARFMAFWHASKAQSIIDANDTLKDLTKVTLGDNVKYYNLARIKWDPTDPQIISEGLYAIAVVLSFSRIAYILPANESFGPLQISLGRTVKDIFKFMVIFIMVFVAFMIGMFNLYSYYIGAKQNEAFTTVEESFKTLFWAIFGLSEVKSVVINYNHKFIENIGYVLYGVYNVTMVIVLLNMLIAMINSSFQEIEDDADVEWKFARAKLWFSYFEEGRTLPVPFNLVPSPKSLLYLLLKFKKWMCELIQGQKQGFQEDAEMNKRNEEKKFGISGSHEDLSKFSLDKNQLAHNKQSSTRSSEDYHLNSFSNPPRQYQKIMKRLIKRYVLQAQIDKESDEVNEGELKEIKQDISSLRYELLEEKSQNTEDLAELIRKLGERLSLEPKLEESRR
# TRPC6 inhibitor: inhibitors of mouse TRPC6 channel. Q61143. hit rate 1.1% among 310,000. HEK293-TRPC6, membrane potential dye, ACh-evoked depolarization; hits give low values. B-score at 10 µM;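 active = B-score under library mean minus 3 SD, initial fluorescence not abnormally high, positive integrated signal ratio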;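 note: B-score derived from integrated fluorescence ratio over the kinetic read; more negative B-score means stronger inhibition of depolarization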
# TRPC4 inh: blocks the mouse TRPC4 cation channel. HEK293 TRPC4beta/mu-opioid, DAMGO-evoked Fluo4 calcium flux; hits give low values. Q9QUQ5. hit rate 0.39% among 300,000. B-score at 10 µM;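 active = B-score over 3 SD under the library average, no early fluorescence shift, positive overall ratio signal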
#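 Test system – stable TRPC4beta/mu-opioid receptor HEK293 cells · Probe or stimulus – DAMGO, a submaximal dose followed by a maximal one · Dosing – one concentration per compound · Signal – Fluo4 calcium fluorescence by kinetic imaging, 5 s 1 Hz baseline · Evaluation – per-well B score of integrated baseline-normalized Fluo4 ratio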
# TRPC4 potent: allosterically enhances the mouse TRPC4 cation channel. HEK293 TRPC4beta/mu-opioid, DAMGO EC20, Fluo-4 Ca2+ flux; hits give high values. B-score at 10 µM. hit rate 0.42% among 310,000. AID 2227;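 active = B-score of calcium response area above 5 SD of library B-scores, with initial fluorescence ratio within 5 SD of library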;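 note: B-score of integrated fluorescence ratio over time as area under calcium response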
# TRPC4 act: activators of mouse TRPC4 channel; Q9QUQ5; hit rate 0.49% among 310,000; B-score at 10 µM; HEK293 TRPC4beta/mu-opioid, Fluo4 calcium fluorescence; hits give high values;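 active = B-score above 5 SD of library B-scores, and initial fluorescence ratio not above library mean plus 5 SD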;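 note: positive B-score marks a calcium rise read as TRPC4 activation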
#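 Test system: HEK293 cells stably co-expressing mouse TRPC4beta and mu-opioid receptor | Schedule: Fluo4 dye loading 45 min at room temperature, 110 s recording | Measured by: Kinetic Fluo4 calcium fluorescence, 5 s baseline at 1 Hz | Evaluation: B score of integrated ratio | Controls: Buffer (low) and maximal DAMGO (high)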
# * = called active by the depositor; i = inactive. Shown are actives, neighbours in structure and some others; about 2.3% of the full set was active somewhere.
SMILES,TRPC6 activator,TRPC6 inhibitor,TRPC4 inh,TRPC4 potent,TRPC4 act
CN1CCC(=C2c3ccccc3CCc3sccc32)CC1,i,-6.7*,i,i,i
Cc1nnc(SCCn2c(N3CCCCC3)nc3c2c(=O)n(C)c(=O)n3C)s1,i,i,i,i,i
Cc1ccc(C(C)(C)C)cc1S(=O)(=O)Nc1nc2ccccc2nc1Cl,i,i,-6*,i,i
c1ccc(-c2nc3ccccn3c2NCc2ccc3c(c2)OCO3)cc1,i,i,i,i,i
O=C1C(Cl)=C(Nc2cccc(O)c2)C(=O)N1Cc1ccccc1,i,i,i,74*,i
O=C(NCCCN1CCOCC1)c1ccc(NC(=O)C2COc3ccccc3O2)cc1 (stereo not given),i,i,-6*,i,78*
CC(=O)Oc1ccc(/C=C(\NC(=O)c2ccco2)C(=O)NCc2ccccc2)cc1,i,i,-7*,i,i
COc1cccc(N2C(=O)CC(N3CCN(CCN=CC4=C(O)CC(C)(C)CC4=O)CC3)C2=O)c1 (stereo not given),i,i,i,16*,i
C=CCOC(=O)C1=C[C@H](c2ccc(C(F)(F)F)cc2)[C@@H](CCCO)[C@H](OCC)O1,i,i,-5*,i,i
O=C(O)C1C2C=CC(C2)C1C(=O)NC1CCN(Cc2ccccc2)CC1 (stereo not given),i,i,i,i,122*
O=S(=O)(NCC1CCN(Cc2ccccc2)CC1)c1ccccc1C(F)(F)F,i,i,i,i,i
CN(C(=O)c1cnccn1)c1c(N)n(Cc2ccccc2)c(=O)[nH]c1=O,i,i,i,i,i
CN1CCCN(S(=O)(=O)c2ccc(Cl)c(Cl)c2)CC1,i,i,i,12*,i
Cc1n[nH]c(C)c1Cc1c(F)cccc1Cl,i,i,-6*,i,i
O=Cc1[nH]c2ccccc2c1N(C(=O)CCl)c1ccc([N+](=O)[O-])cc1,i,i,i,i,45*
CCN(Cc1ccccc1)c1ccc(/C=N/N=C(N)N)cc1,i,i,i,i,145*
Cc1ccc(-n2nc(C(N)=O)nc2-c2ccccc2)cc1,i,i,i,i,i
Cc1ccccc1OCc1csc(N)n1,i,i,i,i,i
O=C(Nc1ccnn1C1CCN(CCCC2CCCC2)CC1)c1ccccc1Cl,i,i,-8*,i,i
CCn1c(SCC(=O)c2cc(C)n(CC3CCCO3)c2C)nc2ccccc21 (stereo not given),i,i,-7*,i,200*
Cc1cccc(-c2nnc(NC(=O)c3ccco3)s2)c1,i,i,i,i,i
Cc1cccc2c1cnn2C(=O)CCC(=O)N1CCC(C)CC1,i,i,i,i,i
CC1CCN(CCCOc2ccc(OCc3ccccc3)cc2)CC1,i,i,-6*,i,i
CCOC(=O)c1cc2cc([N+](=O)[O-])ccc2oc1=O,i,i,i,i,i
Clc1ccc2[nH]c3c(c2c1)CNCC3,i,i,i,19*,i
SMILES,TRPC6 activator,TRPC6 inhibitor,TRPC4 inh,TRPC4 potent,TRPC4 act
CC(NCCC1(C(C)C)CCOC(C)(C)C1)c1cccs1 (stereo not given),i,i,i,i,i
CCCN(CCC)CCCNC(=O)CCNS(=O)(=O)c1ccc(Br)cc1,i,i,i,i,76*
N#Cc1cccc(NC(=O)Cn2cnc(S(=O)(=O)N3CCOCC3)c2)c1,i,i,i,i,i
CCSc1nc2sc3c(c2c(=O)n1-c1ccccc1)CCN(C)C3,i,i,i,i,i
Cc1ccc(NC(=O)Nc2ccon2)cc1Cl,i,i,i,i,i
COc1ccccc1C(=O)C1CCCN(Cc2ccc3c(c2)OCCO3)C1 (stereo not given),i,i,i,i,i
O=C(c1cc2c(s1)-c1ccccc1S(=O)(=O)C2)N1CCN(Cc2ccccc2)CC1,i,i,i,10*,i
CCOc1ccc(NS(=O)(=O)c2ccc(C(=O)N3CCCC(C)C3)cc2)cc1 (stereo not given),i,i,i,i,54*
CCN(CC(=O)NC1CCCC1)S(=O)(=O)c1ccc(Br)cc1,i,i,i,i,i
CC(C)(C)[C@@H]1C=C(C(=O)NCc2ccccc2)O[C@H](OCc2ccc(CO)cc2)C1,i,i,i,13*,i
COc1ccc(CCNC(=O)Cc2c(Cl)cccc2Cl)cc1,i,i,i,i,i
Cc1c(C(=O)NCC(c2ccco2)N(C)C)oc2c(Cl)cccc12 (stereo not given),i,i,-8*,i,i
CC(C)(C)c1ccc(C(=O)Nc2cccc(-n3cnnn3)c2)cc1,i,i,i,i,i
CCCCN(CC)CCNC(=O)c1cc2cc3ccc(Cl)cc3nc2o1,i,i,i,13*,103*
CC(Sc1nccn1C)C(=O)Nc1ccc(Cl)cn1 (stereo not given),i,i,i,i,i
O=C(O)c1cccc(S(=O)(=O)N2CCN(c3ccccn3)CC2)c1,i,i,i,i,i
CCCn1nnnc1NCc1ccccc1OCc1cccs1,i,i,i,i,i
O=C(NCCCN1CCN(CCCNC(=O)c2cccc(Cl)c2)CC1)c1cccc(Cl)c1,i,i,i,18*,i
O=C(O)c1ccc(N=N/C(=N\Nc2ccc(C(=O)O)cc2)c2ccccc2)cc1,i,i,i,i,i
O=C(CN1C(=O)S/C(=C\C=C\c2ccccc2)C1=O)N1CCOCC1,i,i,i,i,i
CN(C)CCN(C(=O)c1ccc(S(=O)(=O)N2CCCC2)cc1)c1nc2ccc(Br)cc2s1,i,i,i,i,i

# Screening data from PubChem.
